The source of these data is ChEMBL document CHEMBL1148952, “A new ene-triyne antibiotic from the fungus Baeospora myosura” (2004).

≈ marks a conversion by molar mass, not a printed value. Calls of active or inactive are those of the source. No cut-off for these calls is given here. Bounds are passed on as bounds.

Experiment [1] concerns Staphylococcus aureus. As to the kind of experiment: Antimicrobial activity against methicillin-sensitive Staphylococcus aureus after 20 hrs in presence of 50% serum. In kind it is functional.
Experiment [2] has as its system Staphylococcus aureus. As to the kind of experiment: Antimicrobial activity against methicillin-resistant Staphylococcus aureus after 20 hrs. The format is functional. The method, boiled down:
(§1)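 Broth MIC determination in cation-adjusted Mueller-Hinton broth, inoculum 10^5 cfu/mL, incubated 35 °C for 20 h.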

Experiment [3] concerns Staphylococcus aureus. As to the kind of experiment: Antimicrobial activity against methicillin-resistant coagulase negative Staphylococcus aureus after 20 hrs. In kind it is functional. In short, it runs like this: as §1
Experiment [4] has as its system Staphylococcus aureus. As to the kind of experiment: Antimicrobial activity against methicillin-sensitive Staphylococcus aureus after 20 hrs. In kind it is functional. In short, it runs like this: as §1
The subject of experiment [5] is Candida albicans. As to the kind of experiment: Antimicrobial activity against Candida albicans after 24 hrs. In kind it is functional. The method, boiled down: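 Yeast MIC in RPMI 1640. Inoculum 10^3 cfu/mL, incubated 35 °C for 24 h. Compound supplied from a DMSO stock quantified by UV absorbance at 325 nm.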
In experiment [6] the test system is Pseudomonas aeruginosa. As to the kind of experiment: Antimicrobial activity against Pseudomonas aeruginosa after 20 hrs. The format is functional. In short, it runs like this: (§2)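 Broth MIC in cation-adjusted Mueller-Hinton broth. Inoculum 10^5 cfu/mL, incubated 35 °C for 20 h. Test material was held as a DMSO stock, with concentration set by UV absorbance at 325 nm of a MeOH dilution (ε = 2 × 10^4 M-1 cm-1).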

Experiment [7] relates to Haemophilus influenzae. As to the kind of experiment: Antimicrobial activity against Haemophilus influenzae after 20 hrs. The format is functional. In short, it runs like this: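 Haemophilus Test medium broth MIC. Inoculum 10^5 cfu/mL, incubated 35 °C for 20 h. Compound supplied from a DMSO stock quantified by UV absorbance at 325 nm.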
Experiment [8] concerns Escherichia coli. As to the kind of experiment: Antimicrobial activity against Escherichia coli after 20 hrs. In kind it is functional. The method, boiled down:
as §2

For experiment [9], the system named is Enterococcus faecalis. As to the kind of experiment: Antimicrobial activity against vancomycin-sensitive Enterococcus faecalis after 20 hrs. In kind it is functional. In short, it runs like this: as §2
For experiment [10], the system named is Enterococcus faecium. As to the kind of experiment: Antimicrobial activity against vancomycin-resistant Enterococcus faecium after 20 hrs. The format is functional. The method, boiled down:
as §1

Experiment [11] relates to coagulase-negative Staphylococcus. As to the kind of experiment: Antimicrobial activity against methicillin-resistant coagulase negative Staphylococcus after 20 hrs.
Experiment [12] concerns Streptococcus pneumoniae. As to the kind of experiment: Antimicrobial activity against penicillin-resistant Streptococcus pneumoniae after 20 hrs. In kind it is functional. In short, it runs like this: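 Broth MIC determination in cation-adjusted Mueller-Hinton broth supplemented with 2.5% lysed horse blood, inoculum 10^5 cfu/mL, incubated 35 °C for 20 h.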
The test system of experiment [13] is Priestia megaterium. As to the kind of experiment: Antimicrobial activity against Bacillus megaterium after 20 hrs. In kind it is functional. In short, it runs like this:
as §2

For experiment [14], the system named is Streptococcus pneumoniae. As to the kind of experiment: Antimicrobial activity against Streptococcus pneumoniae after 20 hrs. The format is functional. In short, it runs like this:
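MIC by broth dilution in cation-adjusted Mueller-Hinton broth with 2.5% lysed horse blood. Inoculum 10^5 cfu/mL, 35 °C for 20 h. DMSO stock quantified by UV absorbance at 325 nm.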

Experiment [15] deals with Streptococcus pyogenes. As to the kind of experiment: Antimicrobial activity against Streptococcus pyogenes after 20 hrs. In kind it is functional.
Experiment [16] concerns Klebsiella pneumoniae. As to the kind of experiment: Antimicrobial activity against Klebsiella pneumoniae after 20 hrs. The format is functional. In short, it runs like this:
as §2

For the molecule `CCCCCCCCC(=O)Nc1ccc(C(=O)O)cc1`, the result in experiment [1], in experiment [2], in experiment [3] and in experiment [4] was inactive.
Turning to `C#CC#CC#C/C=C/C(=O)Nc1ccc(C(=O)O)cc1`, the MIC was 16 µg/mL in experiment [1]; > 32 µg/mL in experiment [5]; > 32 µg/mL in experiment [6]; 0.5 µg/mL (≈ 1.9 µM) in [7]; 32 µg/mL (≈ 122 µM) in experiment [8]; 0.12 µg/mL (≈ 0.456 µM) in [9]. Further, the MIC is 0.015 µg/mL (≈ 0.057 µM) in experiment [10]; 0.001 µg/mL (≈ 0.0038 µM) in experiment [2]; 0.0005 µg/mL (≈ 0.0019 µM) in experiment [11]; 16 µg/mL (≈ 60.8 µM) in experiment [12]; 0.0005 µg/mL (≈ 0.0019 µM) in experiment [4]; 4 µg/mL (≈ 15.2 µM) in experiment [13]. Besides, the MIC is 8 µg/mL (≈ 30.4 µM) in [14], 0.008 µg/mL (≈ 0.0304 µM) in experiment [15] and > 32 µg/mL in experiment [16].
Consider `CC(=O)Nc1ccc(C(=O)O)cc1`, for which the result in [1], in [2], in experiment [3] and in experiment [4] was inactive.
